PGC1a acetyl inh – inhibitors of PGC1a acetylation signal, primary screen, cell-based, U2OS, AlphaScreen, inhibitor mode. AlphaScreen anti-acetyl-lysine; with virally co-expressed GCN5 acetyltransferase. inhibition, % at 15.6 µM. actives 0.17% (n = 350,000);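 active means every replicate shows inhibition of at least 40%; inconclusive means mean inhibition at least 40% but some replicate below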;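 further: 0% = neutral control wells and 100% = positive control wells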
Cneo AK release – Cryptococcus neoformans cell lysis inducers, primary screen, AK release luminescence, single concentration | actives 0.2% (n = 360,000) | lysis activity, % at 15 µM | C. neoformans lysis, adenylate kinase release luminescence, 4 h; normalised: neutral wells 0, clomiphene wells 100;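 active means mean lysis activity across replicates of at least 80%, whatever share of replicates individually reach that level; inactive means mean lysis activity below 80%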
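Material – Cryptococcus neoformans yeast cells · Quantity – 5 × 10^6 yeast cells/mL · Buffer or medium – YPD medium · Compound – single dose · Timing – 4 h static compound exposure, 37 °C, read 1 h post-reagent · Signal – adenylate kinase release luminescence · Read-out basis – lysis from increased AK signal · Benchmarks – Clomiphene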
MITF act – activators of MITF-driven TRPM1 promoter reporter, primary screen, cell-based, SK-MEL-5, luciferase, single point. activation, % at 12.5 µM. SK-MEL-5 TRPM1-promoter luciferase, 24 h; % of positive control, neutral wells = 0. AID 588334, 2011. actives 0.75% (n = 300,000);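 active means mean activation of at least 80% with every replicate also reaching 80%; inconclusive means mean reaches 80% but some replicate falls short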;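 further: 0% = neutral control wells and 100% = parthenolide positive control wells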
Wnt bcat act – Wnt/beta-catenin pathway activators, primary screen, cell-based, plate reader, single point. activation, % at 9.35 µM. AID 743398, 2014. actives 1.2% (n = 300,000). Wnt/beta-catenin reporter cell assay, activator; in the data active means activation above about 30%, passing the limit was not always enough; inconclusive means no clear call, values can overlap the other calls;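 further: 0% = neutral control wells and 100% = positive control wells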
Active calls of the source: *; ? = inconclusive; . = no result shown. Hits are enriched below; roughly 1.5% of the tested compounds scored in any of these assays.

SMILES	PGC1a acetyl inh	Cneo AK release	MITF act	Wnt bcat act
CC=Cc1ccc2n(c1=O)C[C@@H]1[C@@H](CO)[C@H](C(=O)NCC)[C@H]2N1Cc1nccs1 (mixture of isomers)	.	4	.	.
Cc1ccc(C(=O)Nc2ccc3c(c2)nc2n3CCSC2)cc1	-5	-3	.	33*
Cc1ccccc1C(=O)N/N=C/c1ccccn1	2	-6	19	13
O=C(COc1ccc(Cl)cc1Cl)N1CCCN(C(=O)COc2ccc(Cl)cc2Cl)CC1	5	-1	.	-4
CN(C)c1ccc(/C=C/C(=O)c2ccccc2)cc1[N+](=O)[O-]	7	1	33	34*
Cc1cc(OCC(=O)N(C)C2CCCCC2)cc(C)c1Cl	.	.	45	-1
CCc1nnc(NC(=O)CSc2nc3c(cc2C#N)CCC3)s1	-11	-2	45	70*
O=C(c1cccc(F)c1)N1C[C@H]2[C@@H](c3ccccc31)[C@@H](CO)N2C(=O)c1cccc(F)c1	3	0	.	.
O=c1c2ccccc2oc2cc(NCCCN3CCOCC3)ccc12	.	-5	106*	44*
O=C(C[C@H]1C=C[C@@H](NC(=O)c2ccncc2)[C@H](CO)O1)NCc1ccncn1	29	.	.	.
O=C(Nc1ccc2c(c1)OCO2)Nc1ccccn1	-7	-2	62	55*
C[C@@H](NC(=O)[C@@H]1[C@@H](CO)[C@@H]2Cn3c(ccc(-c4ccccc4)c3=O)[C@@H]2N1C)c1ccccc1	.	-3	.	.
CCCC(=O)Nc1ccc2c(c1)C(=O)N(C)C[C@H](OC)[C@H](C)CN(CCC(F)(F)F)[C@@H](C)CO2	-2	2	.	.
C[C@H](CO)N1C[C@H](C)[C@H](CN(C)CC2CCCCC2)Oc2ccc(NC(=O)c3ccncc3)cc2C1=O	-1	1	.	.
O=C(CNC(=O)c1cccs1)c1ccc(Cl)cc1	.	0	130*	5
COc1cccc(/C=N/NC(=O)Cn2ccnc2C)c1	.	.	-3	-2
CC(=O)c1sc(Nc2nc3ccc(F)cc3s2)nc1C	.	-8	43	67*
CC1(C(=O)Nc2ccc3c(c2)OCO3)CCN1C(=O)C1(c2ccc(Cl)cc2)CC1 (configuration not stated)	.	8	.	51*
CCN(CC)C(=O)c1cc2sc3ccccc3c2s1	-12	-6	98*	.
COc1ccc2c(c1)CC/C(=C\c1ccc(C)o1)C2=O	-1	0	87*	16
Cc1noc(C)c1S(=O)(=O)Nc1ccc2c(c1)C(=O)N([C@H](C)CO)C[C@@H](C)[C@@H](CN(C)C(=O)NC1CCCCC1)OCCCC[C@H](C)O2	.	2	.	.
CS(=O)(=O)c1cccc(-c2csc(N3CCC(C(N)=O)CC3)n2)c1	.	-2	50	9
COc1ccc(C)cc1NC(=O)C1CCCN1S(=O)(=O)c1ccccc1F (configuration not stated)	5	1	-2	62*
COc1cccc(C(=O)N2C[C@H]3[C@@H](c4ccccc42)[C@@H](CO)N3C(=O)c2ccccc2)c1	-2	-2	.	.
Cc1ccccc1NC(=O)Nc1ccc(C(F)(F)F)cc1	.	.	38	38*
SMILES	PGC1a acetyl inh	Cneo AK release	MITF act	Wnt bcat act
Cc1ccc(CC(=O)O/N=C(\N)c2ccccn2)cc1	1	-10	28	40*
COCC(=O)N(C)C[C@@H]1Oc2ncc(C#C[C@@H](C)O)cc2C(=O)N([C@@H](C)CO)C[C@H]1C	5	5	.	.
O=C(Nn1c(SCc2cccc([N+](=O)[O-])c2)nc2ccccc2c1=O)c1ccccc1	.	0	25	43*
COc1cccc(-c2ccc([C@@H]3[C@H](CO)N4CCCCN(S(=O)(=O)c5cn(C)cn5)C[C@@H]34)cc2)c1	.	0	.	.
CCCNC(=O)[C@H]1[C@H](CO)[C@H]2Cn3c(ccc(-c4cccnc4)c3=O)[C@@H]1N2C(=O)Nc1ccccc1	.	2	.	.
CC(C)CC#Cc1ccc2c(c1)O[C@H](CN(C)Cc1ccc3c(c1)OCO3)[C@@H](C)CN([C@H](C)CO)S2(=O)=O	-38	.	.	.
CC1(C(=O)OCC(=O)c2c[nH]c3ccccc23)CC1(Cl)Cl (configuration not stated)	-11	-6	96*	.
Cc1ccc(Nc2ncnc3sc(C)c(C)c23)cc1	9	0	41	.
O=C(C[C@@H]1CC[C@H]2[C@@H](COC[C@H](O)CN2C(=O)Nc2ccc(Cl)cc2)O1)N1CCCCC1	1	-2	.	.
Nc1ncc([N+](=O)[O-])c(N2CCCCCC2)n1	53*	-2	7	-4
COc1ccc(/C(N)=N/OC(=O)c2cccs2)cc1OC	2	.	84*	8
COc1ccc(-c2nnc(SCc3ccccc3F)o2)cc1	-6	.	62	.
COc1ccc2oc(C(=O)C3CC3)c(N)c2c1	1	-4	75	4
COc1ccc(C2=NN(S(=O)(=O)c3ccccc3)C(c3ccccc3)C2)cc1 (configuration not stated)	-17	1	3	4
COc1cc(OC)c(C2CC(=O)N3CN(c4ccc(C)cc4)CSC3=C2C#N)cc1OC (configuration not stated)	7	0	56	38*
COc1cccc(C(=O)Oc2ccccc2/C=C\C(=O)c2cc3ccccc3o2)c1	-30	3	-17	152*
COc1ccc(-c2nnc(SC(C)C(=O)Nc3cccc(Cl)c3)o2)cc1 (configuration not stated)	-4	2	87*	39*
COc1ccc(C2CC(c3ccccc3)=NN2C(=O)COC(=O)CNC(=O)c2ccccc2)cc1 (configuration not stated)	-7	1	-1	-7
COc1ccc(Nc2cc3n(c(=O)n2)CCc2cc(OC)c(OC)cc2-3)cc1	7	-3	41	0
O=C(c1cc(-c2cccc(Cl)c2)on1)N1CCCCCC1	-4	-2	113*	21
CNC[C@H]1Oc2ccc(NS(=O)(=O)c3cn(C)cn3)cc2CC(=O)N([C@@H](C)CO)C[C@H]1C	6	22	.	.
CC1CCN(c2ccc(NC(=S)NC(=O)c3ccco3)cc2)CC1	-32	-2	17	.
COc1ccc(-c2coc3cc(OC)cc(O)c3c2=O)cc1	-24	4	96*	.
CCOC(=O)c1c(C)[nH]c(C(=O)COC(=O)c2ccncc2)c1C	2	3	-5	-1
CCOC(=O)c1nn(-c2ccc3c(c2)OCO3)cc1O	3	.	90*	.
CN(C)c1ccc(-c2ccc3c(=O)c4ccccc4n(C)c3c2)cn1	-19	0	27	36*
CCOc1ccc(/C=N/NC(=O)Cn2ccnc2C)cc1	6	.	.	51*
COc1ccc(CCNC2CC(=O)N(CCc3ccccc3)C2=O)cc1OC (configuration not stated)	-18	5	4	42*
CN(C)/C=C/C(=O)c1ccc(-n2cccc2)cc1	4	.	42	54*
